Only some compounds are listed: those with a hit (about 2% of all), similar ones and a draw of the others.
PPC-1+TRAIL kill – PPC-1 cancer cell killing with TRAIL present; cell killing (% activity), % at 4 µM or 5 µM; actives 0.41% (n = 220,000); PPC-1 cells + TRAIL, ATPLite viability luminescence;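 active = cell killing above 50% in the first pass at 4 µM, then a duplicate retest at 5 µM averaging 50% or more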
HSP90 inh – HSP90 refolding inhibition in rabbit reticulocyte lysate | inhibition, % at 5.6 µM | luciferase refolding luminescence, 3 h | actives 0.91% (n = 290,000);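 active = inhibition above the screen-wide mean plus 3 SD, computed separately per campaign, cut at about 16% in these data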;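 also: inhibitors lower the luminescence because luciferase stays unfolded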
FLuc stim CS – affects firefly luciferase, flagging false hits in luciferase stimulation screens; AID 1027; ATPlite luciferase biochemical, luminescence, 10 min; 0 = ATP-free wells, 1 = DMSO control; activation factor at 10 µM; P08659; 200,000 tested, under 10 active;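 active = luciferase activation factor, scaled between plate controls, of at least 2 with compound at 10 µM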
Target sequence (P08659 whole entry, looked up): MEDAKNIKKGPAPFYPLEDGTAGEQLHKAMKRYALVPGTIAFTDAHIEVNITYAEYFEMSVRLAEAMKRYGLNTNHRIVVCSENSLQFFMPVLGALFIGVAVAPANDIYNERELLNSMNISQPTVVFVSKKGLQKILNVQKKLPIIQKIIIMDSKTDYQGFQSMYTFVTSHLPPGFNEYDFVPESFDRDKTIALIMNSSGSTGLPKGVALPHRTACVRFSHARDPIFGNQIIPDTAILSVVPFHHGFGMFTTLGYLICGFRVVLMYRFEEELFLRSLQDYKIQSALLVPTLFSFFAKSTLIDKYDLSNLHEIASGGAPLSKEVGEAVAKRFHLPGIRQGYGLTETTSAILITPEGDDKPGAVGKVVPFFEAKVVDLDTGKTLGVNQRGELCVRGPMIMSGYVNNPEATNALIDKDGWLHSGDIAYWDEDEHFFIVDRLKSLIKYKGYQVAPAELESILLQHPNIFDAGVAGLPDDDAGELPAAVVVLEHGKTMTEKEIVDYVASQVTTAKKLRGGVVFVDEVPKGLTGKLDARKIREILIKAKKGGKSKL
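Assay system: Luciferase/luciferin detection reagent, cell-free biochemical luciferase assay / Read-out: luciferase activation / Benchmarks: No-ATP low control, compound-free enzyme-plus-ATP high control / Medium: PBS buffer for ATP / Detection: luminescence measurement of luciferase light output / Schedule: 10 min at ambient temperature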
FLuc inh counter – counter-screen for luciferase assay inhibitors: firefly luciferase inhibition; ATPLite firefly luciferase biochemical luminescence, 10 min; inhibition, % at 10 µM; actives 1.5% (n = 200,000);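 active = inhibition above about 50% when tested at 10 µM, limit read from the data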
TRAIL sens C8 – sensitizes caspase-8 expressing cells to TRAIL | actives 1% (n = 360,000) | NB7+C8 cells + TRAIL, ATPlite viability luminescence | inhibition (viability loss, TRAIL sensitization), % at 10 µM;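 active = compounds causing at least 50% loss of cell viability in the single-dose screen, relative to plate controls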
PPC-1 tox – kills PPC-1 cells. shares compounds with PPC-1+TRAIL kill. PPC-1 viability, ATPlite luminescence, overnight. cytotoxicity, % at 5 µM. actives 50% (n = 1,200). AID 1447;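 active = reconfirmed compounds whose average cytotoxicity reaches 50% or more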
HSP90 inh confirm – confirmation of HSP90 inhibitors | shares compounds with HSP90 inh | rabbit reticulocyte lysate, luciferase refolding luminescence, 3 h | inhibition, % at 5.9 µM | actives 64% (n = 2,300); in the data active = inhibition above about 18%
luciferase ctr – blocks native firefly luciferase in HSP90 counter-screen; shares compounds with HSP90 inh; purified native firefly luciferase, luminescence; inhibition, % at 5.9 µM; actives 48% (n = 2,300); AID 1847;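 active = inhibition above the mean inhibition of all tested sample wells plus 3 SD, cut at about 10% in these data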
Hits are given with their value; n = inactive; x = not tested or not shown.

SMILES	PPC-1+TRAIL kill	HSP90 inh	FLuc stim CS	FLuc inh counter	TRAIL sens C8	others
Cc1ccc2c(c1)N(C(=O)CCC(=O)N1CCC3(CC1)OCCO3)CC(C)O2 (centres undefined)	x	n	x	x	n
CN1CCN(C(=O)COc2ccc(-c3nc4ccccc4s3)cc2)CC1	92	48	n	96	92	PPC-1 tox=91;HSP90 inh confirm=72;luciferase ctr=69
O=c1[nH]c(=S)[nH]c(O)c1N=Nc1ccc(S(=O)(=O)N2CCOCC2)cc1	n	n	x	x	n
CC12C(C(=O)O)C1(c1ccccc1)C2C(=O)O (centres undefined)	x	x	x	x	n
COc1cccc2c1C(=O)c1c(O)c3c(c(O)c1C2=O)CC(O)(C(C)=NO)CC3OC1CC(N)C(O)C(C)O1 (centres undefined)	x	x	x	x	53
COc1ccc(CC2C(=O)NC(C)C(=O)N(C)C3C(=O)N(C)C(Cc4ccc(O)c(c4)Oc4ccc(cc4)C3O)C(=O)NC(C)C(=O)NC(C)C(=O)N2C)cc1 (centres undefined)	x	x	x	x	65.8
CN(C)c1ccc(-[n+]2c(-c3ccccc3)cc(-c3ccccc3)cc2-c2ccccc2)cc1	n	n	n	n	n	PPC-1 tox=n
COc1ccc(C2SCC(=O)Nc3c2c(C)nn3C2CCOC(C)(C)C2)cc1 (centres undefined)	n	20	n	n	n	HSP90 inh confirm=n;luciferase ctr=n
CN1C(C(=O)N2CCC3(CC2)OCCO3)=CC(c2ccc(F)cc2)=NS1(=O)=O	x	n	x	x	n
O=c1[nH]c2c(c(=O)n1C1CCCCC1)CCC2	n	28	n	n	n	HSP90 inh confirm=n;luciferase ctr=n
CCCCS(=O)(=O)N1CCN(C(=N)N[N+](=O)[O-])CC1	n	n	n	n	n
COc1cccc(N=Nc2c(O)[nH]c(=S)[nH]c2=O)c1	n	n	x	x	n
CCCCn1c(O)c(C(C)=Nc2ccc3c(c2)CCC3)c(=O)[nH]c1=O	n	n	x	x	n
c1ccc(-c2cc(-c3ccccc3)[n+](-c3ccccc3)c(-c3ccccc3)c2)cc1	n	n	x	x	75	PPC-1 tox=n
CN1CCN(Cc2ccc3ccccc3c2)CC1	x	n	x	x	n
CSc1nc(N)c(N=Nc2ccc([As](=O)(O)O)cc2)c(=O)[nH]1	n	21	x	x	n	HSP90 inh confirm=22;luciferase ctr=n
CC(=O)c1cn(CCCOc2ccccc2)c2ccccc12	x	n	n	n	n
CCOC(=O)[C@]12Cc3cc(OC)ccc3[C@H]1N(Cc1ccccc1)C(=O)c1cc(OC)ccc12	x	x	x	x	n
COc1ccc(C(CNC(=O)c2ccc3c(c2)CCC3)N(C)C)cc1 (centres undefined)	x	n	x	x	n
c1cncc(CNCCN2CCNCC2)c1	x	x	x	x	n
CCCCCCOc1ccc(CN2CCN(C)CC2)cc1	n	19	n	n	n	HSP90 inh confirm=39;luciferase ctr=25
CCCCCN1C(=O)c2cc(OC)ccc2[C@@]2(C(=O)OCC)Cc3cc(Cl)ccc3[C@@H]12	x	x	x	x	85
C/C=C(\C)C(=O)OC1C(C)=C2C(C1OC(=O)CCCCC)C(C)(OC(C)=O)CC(OC(=O)CCC)C1(O)C2OC(=O)C1(C)O (centres undefined)	57	x	x	x	x	PPC-1 tox=54
CN1C2CCC1/C(=C/c1ccccn1)C(=O)/C2=C\c1ccccn1	n	n	n	n	86
CN1CCCC2c3ccccc3CCC21 (centres undefined)	x	x	x	x	n
SMILES	PPC-1+TRAIL kill	HSP90 inh	FLuc stim CS	FLuc inh counter	TRAIL sens C8	others
OC1(CN2CCOCC2)C2CC3CC(C2)CC1C3 (centres undefined)	n	n	n	n	n
CC(C)(C)NC(=O)NC(=O)CN1CC=C(c2ccccc2)CC1	n	n	n	n	n
CC(C)(C)n1c(O)c(C=Nc2ccc3c(c2)CCC3)c(=O)[nH]c1=O	n	n	n	n	n
C[C@@H]1O[C@@H](O[C@H]2C[C@@H](O)[C@]3(CO)[C@H]4[C@H](O)C[C@]5(C)[C@@H](C6=CC(=O)OC6)CC[C@]5(O)[C@@H]4CC[C@]3(O)C2)[C@H](O)[C@H](O)[C@H]1O	74	n	n	n	n	PPC-1 tox=76
O=c1[nH]c(=S)[nH]c(O)c1N=Nc1ccc2c(c1)OCCO2	74	n	x	x	56	PPC-1 tox=73
c1cncc(CNC2CCCCC2)c1	x	n	x	x	n
CC1CCC(C(C)C)C(OC(=O)Cn2c(COc3ccccc3)[n+](C)c3ccccc32)C1 (centres undefined)	n	n	x	x	52.7
OCCOCCO	x	x	x	x	n
CC1(C)C(C(=O)N2CCN(c3ccc(Cl)cc3)CC2)C1(C)C	x	n	x	x	n
C[C@H]1O[C@@H](O[C@H]2[C@@H](O)C[C@H](O[C@H]3[C@@H](O)C[C@H](O[C@H]4CC[C@@]5(C)[C@H](CC[C@@H]6[C@@H]5CC[C@]5(C)[C@@H](C7=CC(=O)OC7)CC[C@]65O)C4)O[C@@H]3C)O[C@@H]2C)C[C@H](O)[C@@H]1O	74	n	n	n	x	PPC-1 tox=73
CC1(C)C2([N+](=O)[O-])CN3CC1([N+](=O)[O-])CN(C2)C3c1ccccn1 (centres undefined)	n	n	x	x	n
O=C(Cn1cc(C(=O)c2ccccc2F)c2ccccc21)NC1CC1	n	n	n	n	n
CCOC(=O)[C@]12Cc3cc(OC)c(OC)cc3[C@H]1N(Cc1ccccc1)C(=O)c1ccccc12	x	x	x	x	n
Cn1ncnc2c(=O)n(C)c(=O)nc1-2	89	x	n	n	96	PPC-1 tox=90
Cc1ccc(CN2CCN(Cc3ccccc3)CC2)cc1	n	n	n	n	n
C=CCn1c(O)c(/C(C)=N/N2CCN(C)CC2)c(=O)[nH]c1=O	n	22	x	x	n	HSP90 inh confirm=n;luciferase ctr=n
CCCCC(=O)N/N=C/c1c(O)n(-c2cccc3ccccc23)c(=O)[nH]c1=O	n	n	x	x	n
Clc1ccc2c(c1)C(c1ccccc1Cl)=NCc1nnc(N3CCN(CCOc4ccccc4)CC3)n1-2	n	n	n	n	n
CCC(CO)Nc1ccc([N+](=O)[O-])c2cccnc12 (centres undefined)	n	n	n	n	n
C[C@H]1C[C@@H](C)C(=O)[C@@H]([C@H](O)CC2CC(=O)NC(=O)C2)C1	n	n	n	n	n	PPC-1 tox=n
COc1cc(C)c(CN2CCN(c3ccccc3)CC2)cc1C	n	n	n	n	n
CCOC(=O)[C@]12Cc3cc4ccccc4cc3[C@H]1N(Cc1ccccc1)C(=O)c1cc(OC)ccc12	x	x	x	x	64
CC1=CC2OC3CC4OC(=O)C=CC=CC(C(C)O)OCC(O)C5(C)OC5C(=O)OCC2(CC1O)C4(C)C31CO1 (centres undefined)	x	x	x	x	67.1
CCOC(=O)c1c(C)n(Cc2ccccc2)c2ccc(OCC(O)CN3C(=O)CNC3=O)cc12 (centres undefined)	n	n	n	n	n	PPC-1 tox=n
